# Results: ChEMBL document CHEMBL1150300, “Synthesis of 5-chloro-N-aryl-1H-indole-2-carboxamide derivatives as inhibitors of human liver glycogen phosphorylase a” (Bioorg Med Chem, 2008)
# Tested on: Mus musculus
# Assay: Hypoglycemic activity against C57BL/KsJ db/db mouse assessed as reduction of blood glucose at 30 mg/kg, po after 2 hrs relative to control
# Assay type: functional
# Design: scale not given: the % may be the effect or the level left
# Summary of the method: (§1)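 Male C57BL/KsJ db/db mice, 6 weeks old, on commercial diet, grouped (n = 6) to uniform blood glucose and body weight; non-fasted pre-dose glucose measured next day. Single oral dose at 10 mL/kg; blood glucose measured at 2 h. Activity given as percentage decrease versus vehicle-treated controls, significance by unpaired t-test on mean glucose.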
row,SMILES,Activity [%]
1,O=C(Nc1ccc(C(O)CO)cn1)c1cc2cc(Cl)ccc2[nH]1 (configuration not stated),13

# Biological target: T1, Glycogen phosphorylase, liver form (Homo sapiens, UniProt P06737)
# T1 sequence (P06737 whole entry): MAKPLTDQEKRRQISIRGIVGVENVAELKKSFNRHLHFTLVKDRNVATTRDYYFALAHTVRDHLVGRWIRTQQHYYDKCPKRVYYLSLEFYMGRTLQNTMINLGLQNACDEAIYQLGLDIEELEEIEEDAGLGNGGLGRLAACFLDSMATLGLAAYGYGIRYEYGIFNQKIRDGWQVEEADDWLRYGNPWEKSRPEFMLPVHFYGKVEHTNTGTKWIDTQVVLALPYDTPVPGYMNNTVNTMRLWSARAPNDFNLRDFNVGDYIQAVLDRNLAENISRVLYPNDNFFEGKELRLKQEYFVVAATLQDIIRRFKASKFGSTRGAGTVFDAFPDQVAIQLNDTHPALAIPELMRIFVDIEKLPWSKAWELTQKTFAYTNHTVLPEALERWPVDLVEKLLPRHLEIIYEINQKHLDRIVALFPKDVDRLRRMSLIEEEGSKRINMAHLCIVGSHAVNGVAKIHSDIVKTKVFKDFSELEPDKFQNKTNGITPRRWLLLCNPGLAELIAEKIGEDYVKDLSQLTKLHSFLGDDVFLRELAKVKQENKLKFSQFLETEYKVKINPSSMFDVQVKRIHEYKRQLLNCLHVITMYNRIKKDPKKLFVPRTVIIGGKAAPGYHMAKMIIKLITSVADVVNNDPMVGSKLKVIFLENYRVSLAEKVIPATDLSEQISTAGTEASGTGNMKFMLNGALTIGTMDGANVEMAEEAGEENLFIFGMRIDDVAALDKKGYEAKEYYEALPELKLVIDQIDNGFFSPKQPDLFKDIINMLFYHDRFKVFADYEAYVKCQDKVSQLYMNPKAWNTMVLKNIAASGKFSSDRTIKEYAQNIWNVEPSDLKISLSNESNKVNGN
# Assay: Inhibition of human liver glycogen phosphorylase a
row,SMILES,IC50 [nM]
1,O=C(Nc1ccccc1CCO)c1cc2cc(Cl)ccc2[nH]1,> 10000
2,O=C(Nc1ccc(CCO)cc1)c1cc2cc(Cl)ccc2[nH]1,1200
3,O=C(Nc1ncc(C(O)CO)s1)c1cc2cc(Cl)ccc2[nH]1 (configuration not stated),3100
4,O=C(Nc1cccc(CCO)c1)c1cc2cc(Cl)ccc2[nH]1,6200
5,COCC(O)c1ccc(NC(=O)c2cc3cc(Cl)ccc3[nH]2)cc1 (configuration not stated),3600
6,O=C(Nc1ccc(CO)cc1)c1cc2cc(Cl)ccc2[nH]1,1600
7,O=C(Nc1cnc(C(O)CO)cn1)c1cc2cc(Cl)ccc2[nH]1 (configuration not stated),440
8,CC(C)(O)C(O)c1ccc(NC(=O)c2cc3cc(Cl)ccc3[nH]2)cc1 (configuration not stated),> 10000
9,O=C(Nc1ccc(CCCO)cc1)c1cc2cc(Cl)ccc2[nH]1,> 10000
10,O=C(Nc1nc(C(O)CO)cs1)c1cc2cc(Cl)ccc2[nH]1 (configuration not stated),> 10000

# Results, then the compound that gave them:
row,IC50 [nM],SMILES
1,2100,O=C(Nc1ccc(C(O)CO)c([N+](=O)[O-])c1)c1cc2cc(Cl)ccc2[nH]1 (configuration not stated)
2,2600,Cc1cc(C(O)CO)ccc1NC(=O)c1cc2cc(Cl)ccc2[nH]1 (configuration not stated)
3,340,O=C(Nc1ccc(C(O)CO)c(F)c1)c1cc2cc(Cl)ccc2[nH]1 (configuration not stated)
4,5800,O=C(Nc1ccc(C(CO)CO)cc1)c1cc2cc(Cl)ccc2[nH]1
5,1700,Nc1cc(NC(=O)c2cc3cc(Cl)ccc3[nH]2)ccc1C(O)CO (configuration not stated)
6,4400,O=C(Nc1ccc(C(O)CO)nc1)c1cc2cc(Cl)ccc2[nH]1 (configuration not stated)
7,250,O=C(Nc1ccc(C(O)CO)cn1)c1cc2cc(Cl)ccc2[nH]1 (configuration not stated)
8,1100,O=C(Nc1ccc(C(O)CO)cc1Cl)c1cc2cc(Cl)ccc2[nH]1 (configuration not stated)
9,900,O=C(Nc1ccc(C(O)CO)cc1)c1cc2cc(Cl)ccc2[nH]1 (configuration not stated)
10,2500,COc1cc(NC(=O)c2cc3cc(Cl)ccc3[nH]2)ccc1C(O)CO (configuration not stated)
11,420,O=C(Nc1ccc(C(O)CO)cc1F)c1cc2cc(Cl)ccc2[nH]1 (configuration not stated)
12,7400,O=C(Nc1ccc(C(O)CO)c(-c2ccccc2)c1)c1cc2cc(Cl)ccc2[nH]1 (configuration not stated)

# Tested on: Hepatocyte
# Assay: Inhibition of glucagon-induced glycogenolysis in Sprague-Dawley rat hepatocytes
# Assay type: functional, cell-based
# Summary of the method: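 Hepatocytes from fed male Sprague-Dawley rats (150–200 g), viability >85%, plated on collagen at 2.5 × 10⁵ cells/well. Washed cells incubated 30 min at 37 °C in glucose-free/calcium-free Hanks buffer with 0.1% DMSO and inhibitor at 0.1–10 µM, with or without 10 nM glucagon. Medium glucose read by glucose oxidase/peroxidase; IC50 by logistic regression.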
row,SMILES,IC50 [nM]
1,O=C(Nc1ccc(C(O)CO)cn1)c1cc2cc(Cl)ccc2[nH]1 (configuration not stated),620
2,O=C(N[C@@H](Cc1ccc(F)cc1)C(=O)N1CCC(O)CC1)c1cc2cc(Cl)ccc2[nH]1,1700

# Tested on: Mus musculus
# Assay: Hypoglycemic activity against C57BL/KsJ db/db mouse assessed as reduction of blood glucose at 50 mg/kg, po after 2 hrs relative to control
# Assay type: functional
# Design: scale not given: the % may be the effect or the level left
# Summary of the method: as §1
row,SMILES,Activity [%]
1,O=C(Nc1ccc(C(O)CO)cn1)c1cc2cc(Cl)ccc2[nH]1 (configuration not stated),26
2,O=C(N[C@@H](Cc1ccc(F)cc1)C(=O)N1CCC(O)CC1)c1cc2cc(Cl)ccc2[nH]1,20
